Results taken from ChEMBL document CHEMBL1124242, “Renin inhibitors. Dipeptide analogues of angiotensinogen utilizing a dihydroxyethylene transition-state mimic at the scissile bond to impart greater inhibitory potency” (J Med Chem, 1988).
One block for each compound: values may come before it. Where a SMILES comes first, the peptide text is derived from it. [ ]: non-standard residue; d: D form. The star is where a group is joined. 1Nal = N[C@@H](Cc1cccc2ccccc12)C(=O)O; Cha = N[C@@H](CC1CCCCC1)C(=O)O; Leu(ol) = CC(C)C[C@H](N)CO; Cbz = O=C(OCc1ccccc1)*; Boc = CC(C)(C)OC(=O)*

Legend:
[1] = biological target: T1, Gastricsin (Homo sapiens) (UniProt P20142); assay: In vitro Inhibitory activity against human Gastricsin at 10e-5 (M)
T1 sequence (whole entry): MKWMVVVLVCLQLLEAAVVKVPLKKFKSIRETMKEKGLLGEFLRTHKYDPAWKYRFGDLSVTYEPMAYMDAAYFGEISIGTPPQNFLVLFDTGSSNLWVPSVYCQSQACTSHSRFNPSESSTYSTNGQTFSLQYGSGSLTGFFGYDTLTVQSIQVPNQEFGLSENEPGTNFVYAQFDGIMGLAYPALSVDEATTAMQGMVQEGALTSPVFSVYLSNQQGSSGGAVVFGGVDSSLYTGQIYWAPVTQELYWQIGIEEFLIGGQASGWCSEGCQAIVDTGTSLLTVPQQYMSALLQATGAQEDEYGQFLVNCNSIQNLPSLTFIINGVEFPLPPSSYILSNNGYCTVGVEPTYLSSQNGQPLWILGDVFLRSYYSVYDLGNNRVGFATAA
In short: (§1)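 Human gastricsin and pepsin isolated from gastric juice by IRC-50 ion exchange with pH elution. Hemoglobin substrate; gastricsin run at pH 3.1, pepsin at pH 2.0. After trichloroacetic acid precipitation, supernatant absorbance read at 280 nm. Results given as percent inhibition at 10^-5 M.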

Renin [2] = biological target: T2, Renin (Homo sapiens, UniProt P00797); assay: In vitro inhibitory activity was tested against purified human renal renin
T2 sequence (P00797 whole entry): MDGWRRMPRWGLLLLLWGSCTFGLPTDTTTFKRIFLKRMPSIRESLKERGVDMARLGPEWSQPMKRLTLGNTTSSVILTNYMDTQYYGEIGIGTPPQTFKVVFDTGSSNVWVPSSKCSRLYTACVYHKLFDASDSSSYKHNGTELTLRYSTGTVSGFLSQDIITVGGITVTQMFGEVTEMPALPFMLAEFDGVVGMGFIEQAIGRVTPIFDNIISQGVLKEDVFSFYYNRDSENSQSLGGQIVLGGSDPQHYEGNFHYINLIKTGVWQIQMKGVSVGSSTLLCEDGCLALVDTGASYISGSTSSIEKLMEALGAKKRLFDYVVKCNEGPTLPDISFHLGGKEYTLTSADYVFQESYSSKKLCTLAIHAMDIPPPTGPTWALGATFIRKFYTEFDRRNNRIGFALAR

Pepsin A (Homo sapiens) = Pepsin A (Homo sapiens) (UniProt P0DJD9); assay: In vitro inhibitory activity against Human pepsin at 10e-5 M; in short: as §1
Pepsin A (Homo sapiens), sequence (P0DJD9 63-388 limits assumed): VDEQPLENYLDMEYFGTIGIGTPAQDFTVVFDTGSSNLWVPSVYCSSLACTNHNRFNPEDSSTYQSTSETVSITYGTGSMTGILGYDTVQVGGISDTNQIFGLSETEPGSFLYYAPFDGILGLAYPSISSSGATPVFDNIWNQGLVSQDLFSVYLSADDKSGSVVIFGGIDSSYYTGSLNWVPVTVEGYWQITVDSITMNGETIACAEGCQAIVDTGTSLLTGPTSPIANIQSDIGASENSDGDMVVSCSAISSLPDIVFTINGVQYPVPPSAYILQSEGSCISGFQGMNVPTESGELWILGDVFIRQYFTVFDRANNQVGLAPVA

Pepsin A (Sus scrofa) = Pepsin A (Sus scrofa) (UniProt P00791); assay: In vitro Inhibitory activity against porcine Pepsin at 10e-5 (M)
Pepsin A (Sus scrofa), sequence (P00791 60-385 limits assumed): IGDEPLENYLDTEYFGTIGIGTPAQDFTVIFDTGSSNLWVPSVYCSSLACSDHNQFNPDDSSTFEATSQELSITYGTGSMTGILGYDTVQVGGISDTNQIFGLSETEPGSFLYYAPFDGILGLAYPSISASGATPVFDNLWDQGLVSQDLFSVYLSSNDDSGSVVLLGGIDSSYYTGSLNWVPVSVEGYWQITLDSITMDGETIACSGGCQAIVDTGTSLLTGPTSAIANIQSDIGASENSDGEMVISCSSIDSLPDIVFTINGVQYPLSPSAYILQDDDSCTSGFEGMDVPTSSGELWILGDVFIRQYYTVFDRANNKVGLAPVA
In short: (§2)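 Assayed against purified porcine pepsin or bovine cathepsin D by a method described previously. Results given as percent inhibition at 10^-5 M.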

Renin (Homo sapiens) [3] = biological target: T3, Renin (Homo sapiens) (UniProt P00797); assay: In vitro Inhibitory activity against Renin at 10e-9 (M)
T3 sequence (whole entry): T2 sequence (P00797 whole entry)
In short: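 Purified human renin, procedure as reported earlier. Results given as percent inhibition at 10^-9 M.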

Cathepsin D (Bos taurus) = biological target: T4, Cathepsin D (Bos taurus) (UniProt P80209); assay: In vitro Inhibitory activity against Bovine cathepsin D 10e-5 (M); details: concentration not given here; in short: as §2
T4 sequence (whole entry): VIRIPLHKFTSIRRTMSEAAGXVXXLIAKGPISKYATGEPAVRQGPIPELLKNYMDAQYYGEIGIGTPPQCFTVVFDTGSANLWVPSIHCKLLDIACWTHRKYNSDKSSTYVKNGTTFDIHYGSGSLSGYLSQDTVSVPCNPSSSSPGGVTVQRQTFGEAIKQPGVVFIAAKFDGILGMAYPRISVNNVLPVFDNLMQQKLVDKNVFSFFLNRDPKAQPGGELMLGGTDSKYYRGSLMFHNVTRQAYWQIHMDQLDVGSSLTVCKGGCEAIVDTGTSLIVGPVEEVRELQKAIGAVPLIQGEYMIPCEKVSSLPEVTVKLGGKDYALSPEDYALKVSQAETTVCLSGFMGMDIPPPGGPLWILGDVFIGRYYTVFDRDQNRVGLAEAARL

Renin (Homo sapiens) [4] = biological target: T3, Renin (Homo sapiens); assay: In vitro inhibitory activity against renin at 10e-5 M
Renin [5] = biological target: T2, Renin; assay: In vitro inhibitory activity against renin at 10e-5 (M)
Renin [6] = biological target: T2, Renin; assay: (§3) In vitro inhibitory activity against renin at 10e-6 (M)
Renin (Homo sapiens) [7] = biological target: T3, Renin (Homo sapiens); assay: as §3
Renin [8] = biological target: T2, Renin; assay: In vitro inhibitory activity against renin at 10e-8(M)

inhibition [1]: 0% | IC50 (Renin [2]): 2.5 nM | inhibition (Pepsin A (Homo sapiens)): 25% | inhibition (Pepsin A (Sus scrofa)): 63% | inhibition (Renin (Homo sapiens) [3]): 23% | inhibition (Cathepsin D (Bos taurus)): 81%
SMILES: CC(C)C[C@H](NC(=O)OC(C)(C)C)C(=O)N[C@@H](CC(C)C)C(=O)N[C@@H](CC1CCCCC1)[C@@H](O)[C@@H](O)CC(C)C

inhibition (Renin (Homo sapiens) [4]): 93% | IC50 (Renin [5]): 450 nM
SMILES: C[C@H](NC(=O)[C@H](Cc1ccccc1)NC(=O)OC(C)(C)C)C(=O)N[C@H](C=O)CC1CCCCC1 (Boc-Phe-Ala-[Cha]-aldehyde)

IC50 (Renin [6]): 3600 nM | inhibition (Renin (Homo sapiens) [7]): 61%
SMILES: CC(C)C[C@@H](CO)NC(=O)[C@H](Cc1c[nH]cn1)NC(=O)[C@H](Cc1cccc2ccccc12)NC(=O)OCc1ccccc1 (Cbz-[1Nal]-His-[Leu(ol)])

IC50 (Renin [8]): 80 nM
SMILES: CC(C)C[C@@H](C=O)NC(=O)[C@H](Cc1c[nH]cn1)NC(=O)[C@H](Cc1cccc2ccccc12)NC(=O)OCc1ccccc1 (Cbz-[1Nal]-His-Leu-aldehyde)
